Assay [1] deals with Cell line. Briefly: Effective concentration for transcriptional activation of aromatase in Human cell native protein assay. It counts as functional, cell-based.
Assay [2] concerns Cell line. The assay can be described thus: Effective concentration of compound for transcriptional repression of collagenase in Human cell native protein assay.
The test system of assay [3] is Cell line. Briefly: Effective concentration of compound for transcriptional repression of IL-6 in Human cell native protein assay.
The subject of assay [4] is Cell line. The assay can be described thus: Efficacy for transcriptional activation of TAT in Human cell native protein assay expressed as percentage of the maximal response of Dexamethasone. It counts as functional.
Assay [5] concerns Cell line. Briefly: Efficacy for transcriptional repression of IL-6 in Human cell native protein assay expressed as percentage of the maximal response of Dexamethasone. Format: functional.
Assay [6] relates to Cell line. Briefly: Efficacy for transcriptional […] of PGE-2 in Human cell native protein assay expressed as percentage of the maximal response of Dexamethasone. It counts as functional.
Assay [7] deals with Cell line. Briefly: Effective concentration of compound for transcriptional repression of PGE-2 in Human cell native protein assay.
Assay [8] deals with Cell line. The assay can be described thus: Efficacy for transcriptional activation of collagenase in Human cell native protein assay expressed as percentage of the maximal response of Dexamethasone. It counts as functional.
Assay [9] has as its target T1, Progesterone receptor (Homo sapiens) (UniProt P06401).
T1 sequence (whole entry): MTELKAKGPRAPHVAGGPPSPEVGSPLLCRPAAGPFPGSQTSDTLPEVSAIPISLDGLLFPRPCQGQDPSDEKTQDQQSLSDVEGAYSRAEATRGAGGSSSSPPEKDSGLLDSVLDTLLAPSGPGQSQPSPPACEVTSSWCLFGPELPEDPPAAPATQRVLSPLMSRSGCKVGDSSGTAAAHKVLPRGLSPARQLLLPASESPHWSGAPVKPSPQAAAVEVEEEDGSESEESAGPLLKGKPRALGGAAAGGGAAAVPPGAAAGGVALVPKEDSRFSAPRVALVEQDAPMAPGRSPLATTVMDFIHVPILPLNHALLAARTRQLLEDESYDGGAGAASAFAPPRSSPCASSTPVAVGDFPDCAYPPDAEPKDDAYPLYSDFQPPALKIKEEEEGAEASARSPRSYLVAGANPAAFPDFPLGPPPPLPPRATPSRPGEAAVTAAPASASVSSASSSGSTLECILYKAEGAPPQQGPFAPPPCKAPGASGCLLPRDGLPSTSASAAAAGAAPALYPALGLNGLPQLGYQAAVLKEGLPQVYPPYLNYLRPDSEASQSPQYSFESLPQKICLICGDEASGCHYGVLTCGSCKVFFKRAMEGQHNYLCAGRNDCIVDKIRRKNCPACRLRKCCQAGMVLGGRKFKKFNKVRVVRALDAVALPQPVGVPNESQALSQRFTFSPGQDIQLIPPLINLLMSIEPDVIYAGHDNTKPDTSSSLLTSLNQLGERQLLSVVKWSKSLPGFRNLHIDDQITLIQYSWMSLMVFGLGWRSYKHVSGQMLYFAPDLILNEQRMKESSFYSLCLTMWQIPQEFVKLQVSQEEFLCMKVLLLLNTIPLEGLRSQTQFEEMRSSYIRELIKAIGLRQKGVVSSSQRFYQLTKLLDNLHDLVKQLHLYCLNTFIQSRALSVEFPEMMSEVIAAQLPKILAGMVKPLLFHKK
Briefly: In vitro binding affinity against progesterone receptor. The essentials:
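Competition binding assay against progesterone receptor. Replicates vary by value: single experiments in triplicate; two experiments with triplicate determinations (with standard deviation); or at least three separate experiments in triplicate (mean ± SEM).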

For assay [10], the system named is Cell line. Briefly: Effective concentration of compound for transcriptional activation of osteocalcin in Human cell native protein assay. Format: functional, cell-based.
For assay [11], the system named is Cell line. Briefly: Effective concentration of compound for transcriptional activation of TAT in Human cell native protein assay. Format: functional, cell-based.
For assay [12], the system named is Cell line. The assay can be described thus: Efficacy for transcriptional repression of osteocalcin in Human cell native protein assay expressed as percentage of the maximal response of Dexamethasone.
For assay [13], the system named is Cell line. Briefly: Efficacy for transcriptional activation of aromatase in Human cell native protein assay expressed as percentage of the maximal response of Dexamethasone. It counts as functional.
The target in assay [14] is T2, Glucocorticoid receptor (Homo sapiens, UniProt P04150).
T2 sequence (P04150 whole entry): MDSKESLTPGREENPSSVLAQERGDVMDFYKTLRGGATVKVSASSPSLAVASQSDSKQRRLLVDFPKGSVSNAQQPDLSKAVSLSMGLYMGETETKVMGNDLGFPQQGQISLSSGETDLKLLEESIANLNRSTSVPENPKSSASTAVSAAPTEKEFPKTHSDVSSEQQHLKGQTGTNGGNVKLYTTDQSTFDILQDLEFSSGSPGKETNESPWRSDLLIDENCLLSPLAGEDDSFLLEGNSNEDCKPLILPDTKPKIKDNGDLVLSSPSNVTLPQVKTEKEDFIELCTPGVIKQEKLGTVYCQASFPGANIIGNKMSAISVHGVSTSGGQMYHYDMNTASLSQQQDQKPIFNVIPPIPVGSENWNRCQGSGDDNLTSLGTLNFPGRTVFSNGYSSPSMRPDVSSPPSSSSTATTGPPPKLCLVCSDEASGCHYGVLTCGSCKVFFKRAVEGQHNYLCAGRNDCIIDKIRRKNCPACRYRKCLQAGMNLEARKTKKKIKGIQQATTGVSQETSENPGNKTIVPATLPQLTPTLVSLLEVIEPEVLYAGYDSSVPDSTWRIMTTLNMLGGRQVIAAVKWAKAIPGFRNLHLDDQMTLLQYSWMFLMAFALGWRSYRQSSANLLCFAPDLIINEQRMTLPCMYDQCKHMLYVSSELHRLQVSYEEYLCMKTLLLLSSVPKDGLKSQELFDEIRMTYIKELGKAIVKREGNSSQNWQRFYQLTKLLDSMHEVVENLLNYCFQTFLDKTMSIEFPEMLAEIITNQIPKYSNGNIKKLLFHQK
The assay can be described thus: Inhibition of transcriptional repression in CV-1 cells expressing glucocorticoid receptor. Format: functional, cell-based.

Assay [15] concerns the target T1, Progesterone receptor (Homo sapiens). Briefly: Transcriptional activation in cells expressing progesterone receptor isoform B compared to progesterone. Format: functional.
Another assay deals with T3, Progesterone receptor (Homo sapiens, UniProt P06401).
T3 sequence (P06401 whole entry): T1 sequence (whole entry)
Briefly: Inhibition of transcriptional activation in cells expressing progesterone receptor isoform B. Format: functional.

The target in assay [16] is T2, Glucocorticoid receptor. Briefly: Inhibition of transcriptional activation in CV-1 cells expressing glucocorticoid receptor. Format: functional, cell-based.

For orientation: EC50 means the midpoint of the concentration-response curve. One may read the IC50 as the concentration that gives 50% inhibition. High values mean a need for much substance, low ones inhibition by little substance.

On to `C[C@]12C=CC(=O)C=C1CC[C@@H]1[C@@H]2[C@@H](O)C[C@@]2(C)[C@H]1CC[C@]2(O)C(=O)CO` [PREDNISOLONE], for which the EC50 in the assay with Cell line [1] was found to be 0.045 µM; with Cell line [2] it was 0.0004 µM; in the assay on Cell line [3], 0.0036 µM; with Cell line [7] it was 0.002 µM; in the assay with Cell line [10], 0.032 µM; in the assay with Cell line [11], 0.048 µM. Further, the Efficacy in the assay with Cell line [4] came to 95%; with Cell line [5], 98%; with Cell line [6], 100%; in the assay on Cell line [8] it was 98%; with Cell line [12], 94%; in the assay on Cell line [13], 96%. In addition, the Activity in assay [9] was above 5000 nM.
Regarding `COc1cccc2c1-c1ccc3c(c1[C@H]([C@@H]1C=C(C)CCC1)O2)C(C)=CC(C)(C)N3`, the IC50 against Glucocorticoid receptor [14] is 0.0058 µM; against Progesterone receptor, 0.014 µM; against Glucocorticoid receptor [16] it was above 5 µM. Besides, the EC50 with Cell line [1] worked out at 0.059 µM; with Cell line [2], 0.0034 µM; in the assay on Cell line [3], 0.045 µM; in the assay with Cell line [7] it was 0.0054 µM; in the assay with Cell line [10] it was 0.054 µM; with Cell line [11], 0.29 µM. In addition, the Efficacy in the assay on Cell line [4] stood at 67%; in assay [15], 70%; in the assay with Cell line [5] it was 90%; in the assay with Cell line [6], 95%; with Cell line [8] it was 97%; in the assay on Cell line [12] it was 71%. The Efficacy in the assay on Cell line [13] stood at 43%. In assay [9], this compound returned an Activity of 430 nM.
Take `COc1c(O)ccc2c1-c1ccc3c(c1[C@H]([C@@H]1C=C(C)CCC1)O2)C(C)=CC(C)(C)N3`: in assay [15], the Efficacy was 260%. The compound further returned an IC50 against Progesterone receptor of 0.0071 µM. Also, in [9], the Activity worked out at 11.4 nM.
